In the library only some 1.4% were active in any assay of this set; here they are far more common.
Vif imaging: HIV Vif inhibition; HEK293T cells, Vif self-association by quenched fluorescence, imaging, 24 h; inhibition, % at 7.49 µM; 340,000 tested, 0.35% active; AID 602346; in the data active means inhibition above about 50%, passing the limit was not always enough
SR-BI DiI inh: blocks mouse SR-BI lipid uptake from DiI-HDL; Q61009; ldlA[mSR-BI] CHO cells, DiI-HDL uptake fluorescence, 3 h; inhibition, % at 12.5 µM; 320,000 tested, 0.96% active;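 active means mean replicate inhibition of at least 70% and a set share of replicates each scoring 70 or more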;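 further: 0% = median of neutral control wells and 100% = median of positive control wells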
PKA-R1A activ: activators of PKA-R1A complex. P00514+P68181. PKA-R1A dissociation, Cy5-IP20 fluorescence polarization; scaled: DMSO 0%, 113 µM cGMP 100%. activation, % at 11.4 µM. 340,000 tested, 0.083% active. AID 504707;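 active means percent activation above the mean of all tested compounds plus 3 SD, cut at about 19% in these data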;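 further: higher means more PKAc released from R1A so a rise in polarization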
SR-BI DiI-HDL act: SR-BI HDL lipid transfer activation | CHO ldlA[mSR-BI] cells, DiI-HDL uptake fluorescence, 3 h; 100 = double the neutral-control signal | activation, % at 12.5 µM | 320,000 tested, 0.096% active | AID 504775;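 active means mean replicate activation of at least 60% and every replicate at or above 60%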;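 further: 0% = median plate neutral-control signal and 100% = twice that signal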
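Test system: SR-BI-overexpressing, LDLR-lacking CHO cells; Medium: Ham's F12 with 0.5% BSA, HEPES 25 mM, pH 7.4; Schedule: 3 h, 37 °C; Technique: bottom-read fluorescence, 550/595 nm.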
PKA-R2B act: PKA-R2B complex activation. PKA-R2B holoenzyme dissociation, Cy5-IP20 fluorescence polarization; R2B truncated from residue 108, S112A mutant; 0% DMSO only, 100% 113 µM cGMP. activation, % at 11.4 µM. 340,000 tested, 0.079% active. P22694+P31323;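 active means activation above a cutoff set at the mean over all compounds plus 3 SD, cut at about 18% in these data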;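 further: higher means more holoenzyme dissociation and a rise in polarization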
Target sequence (P31323 whole entry, looked up, other chains not shown, the tested form may be a part): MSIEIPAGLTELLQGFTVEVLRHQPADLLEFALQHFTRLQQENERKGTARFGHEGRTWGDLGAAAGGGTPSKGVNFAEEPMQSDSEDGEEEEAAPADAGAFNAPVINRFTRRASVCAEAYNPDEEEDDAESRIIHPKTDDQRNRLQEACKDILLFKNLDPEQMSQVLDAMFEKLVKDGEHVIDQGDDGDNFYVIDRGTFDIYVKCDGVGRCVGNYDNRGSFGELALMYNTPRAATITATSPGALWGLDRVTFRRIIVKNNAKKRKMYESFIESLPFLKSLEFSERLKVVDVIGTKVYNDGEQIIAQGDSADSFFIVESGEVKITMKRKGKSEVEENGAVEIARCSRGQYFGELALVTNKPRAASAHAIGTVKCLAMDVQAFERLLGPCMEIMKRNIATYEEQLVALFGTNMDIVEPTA
DiI quench: quenches DiI-HDL fluorescence, an SR-BI assay artifact; shares compounds with SR-BI DiI inh; cell-free DiI-HDL fluorescence quenching, 30 min; AC50, µM (highest dose often 35 µM), for inactives: at the highest dose activity change, negative = quenching; 470 tested, 20% active; AID 540326;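 active means quenching, a falling signal, with AC50 below a set limit tied to the top valid dose, actives reach about 32 µM in these data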
R2B FP artifact: fluorescence polarization artifact in PKA-R2B activator counter-screen; AID 504796; shares compounds with PKA-R2B act; 270 tested, 6% active; FP artifact counterscreen; activation, % at 11.4 µM; in the data active means activation above about 20%;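 further: Cy5 labelled IP20 peptide probe with compound but no PKA protein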
PKA-R2B act conf: confirmation of human PKA-R2B complex activators; activation, % at 11.4 µM; fluorescence polarization, activation; 270 tested, 9% active; shares compounds with PKA-R2B act; in the data active means activation above about 19%
Target sequence (P31323 whole entry, looked up): as the sequence (P31323 whole entry, looked up, other chains not shown, the tested form may be a part) above
R1A FP artifact: FP assay interference, PKA-R1A counter-screen. 280 tested, 7% active. shares compounds with PKA-R1A activ. activation, % at 11.4 µM. Cy5-IP20 peptide alone, fluorescence polarization artifact counterscreen;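 active means mean activation over triplicate runs exceeds the adjusted cutoff derived for the parent primary screen, cut at about 19% in these data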;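 further: no PKA protein present so any polarization rise reflects compound interference; 0% = tracer peptide mix alone and 100% = mix with added PKA catalytic subunit; higher means stronger polarization artifact and likely false positive in parent screen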
PKA-R1A act conf: PKA-R1A complex activation, confirmation | shares compounds with PKA-R1A activ | Cy5-IP20 fluorescence polarization, PKA-R1A holoenzyme dissociation | activation, % at 11.4 µM | 280 tested, 9% active;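 active means mean activation over replicate wells exceeds the adjusted hit threshold taken from the earlier primary screen, cut at about 20% in these data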;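 further: 0% = holoenzyme mix with DMSO only and 100% = cGMP-activated control wells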
Starred values were filed as active, the others as inactive; · = not tested or not shown.

SMILES | Vif imaging | SR-BI DiI inh | PKA-R1A activ | SR-BI DiI-HDL act | PKA-R2B act | R1A FP artifact | PKA-R1A act conf | others
CN(C(=O)Cc1ccc(Cl)c(Cl)c1)C(CN1CCCC1)c1cccc(OCC(=O)O)c1 (stereo unspecified) | 10.6 | -12.9 | 19.0* | 12.9 | -5.5 | 4.4 | -0.8
O=C(COc1ccccc1Cl)N1CCCC(N2CCN(c3ccc(F)cc3)CC2)C1 (stereo unspecified) | -5.1 | 68.4 | 19.0* | -68.4 | -9.1 | 0.1 | 1.6
CCC(CO)(C(=O)OC1C[N+]2(C)CCC1CC2)c1ccccc1 (stereo unspecified) | 10.9 | -16.5 | -3.6 | 16.5 | 19.6* | · | · | R2B FP artifact=2.7;PKA-R2B act conf=1.1
CC1=CP(=O)(Oc2ccc([N+](=O)[O-])cc2)CC1 (stereo unspecified) | -1.9 | · | 19.1* | · | -3.8 | 4.6 | 2.6
O=C1Nc2ccccc2Oc2ccccc21 | 8.4 | · | 1.9 | · | 0.5 | · | ·
CCCCCCn1c(=O)c(C(=O)Nc2cnccn2)c(O)c2ccccc21 | 0.7 | 81.6* | -1.5 | -81.6 | -5.7 | · | · | DiI quench=-5.1%
Cc1cccc(OCC(=O)N2CCN(Cc3ccc4c(c3)OCO4)CC2)c1 | 2.9 | -4.5 | -0.1 | 4.5 | -13.9 | · | ·
C=C1[C@H]2CC[C@H]3[C@]4(C)C[C@H](O[C@@H]5OC(CO)[C@@H](OSOOO)[C@H](OS(=O)(=O)O)[C@H]5OC(=O)CC(C)C)C[C@@H](C(=O)O)[C@H]4CC[C@]3(C2)[C@H]1O (stereo partly specified) | 1.4 | -26.1 | 18.6* | 26.1 | 4.2 | 2.4 | -0.4
CCN1CCC2(CCNC2)C1 (stereo unspecified) | 30.3 | -15.7 | 2.7 | 15.7 | -1.3 | · | ·
COc1ccc(NP2(=O)OCC(C)(N)CO2)cc1 (stereo unspecified) | -4.4 | -20.7 | 19.5* | 20.7 | 5.7 | -1.1 | -1.1
CC(=O)OC1(c2ccccc2)CC(C(C)(C)C)CN(C(C)(C)C)C1 (stereo unspecified) | 5.2 | -33.0 | 0.3 | 33.0 | -4.9 | · | ·
O=[N+]([O-])c1ccc(C2[C@H]3C(c4ccccc4)=NC4(CCCCC4)N23)cc1 (stereo partly specified) | -6.2 | 5.3 | 7.8 | -5.3 | 12.8 | · | ·
CN(C(=O)c1ccc(Cl)nc1)C1(c2ccccc2Cl)CCCCC1=O (stereo unspecified) | -3.6 | 0.5 | -0.2 | -0.5 | 21.4* | · | · | R2B FP artifact=5.1;PKA-R2B act conf=2.6
CC1([N+](=O)[O-])COP(=O)(Nc2ccccc2F)OC1 (stereo unspecified) | 9.7 | -16.7 | -5.8 | 16.7 | 0.8 | · | ·
NP(=O)(Nc1ccccc1)Nc1ccccc1 | 6.2 | -11.7 | 8.6 | 11.7 | -4.7 | · | ·

High-throughput results: PubChem BioAssay, several laboratories
